The source made the active and inactive calls. The rule behind the calls is not given here.
Columns and labels:
[1] = tested on: PC-12; assay: Cytotoxicity against rat PC12 cells assessed as decrease in cell viability at high concentration after 12 hrs by MTT assay; format: cell-based; conditions: pc-12, 12 h
[2] = tested on: PC-12; assay: Cytoprotection against amyloid beta (1 to 42)-induced cell injury in rat PC12 cells assessed as cell viability at 10 uM preincubated for 12 hrs followed by amyloid beta (1 to 42) addition measured after 12 hrs by MTT assay (reference value: 55.3 +/- 1.5%); format: functional; conditions: read-out: Activity
[3] = tested on: PC-12; assay: Cytoprotection against amyloid beta (1 to 42)-induced cell injury in rat PC12 cells assessed as cell viability at 50 uM preincubated for 12 hrs followed by amyloid beta (1 to 42) addition measured after 12 hrs by MTT assay (reference value: 55.3 +/- 1.5%); format: functional; conditions: read-out: Activity
[4] = tested on: PC-12; assay: Cytoprotection against H2O2-induced cell injury in rat PC12 cells assessed as increase in cell viability preincubated for 12 hrs followed by H2O2 addition measured after 12 hrs by MTT assay; format: functional, cell-based
Summary of the method: (§1)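 PC12 cells grown in RPMI-1640 with 15% FBS and penicillin/streptomycin, subcultured every 2 days and cultured 8 days before use. Cells seeded at 1 × 10^4/well, after 12 h pretreated with compound 12 h, then exposed to 200 µM H2O2 for 12 h. MTT added for 4 h, formazan dissolved in DMSO, OD 490 nm read. Viability given as % of untreated control, mean ± SD, n = 3, ANOVA with Dunnett's test.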

[5] = tested on: PC-12; assay: Cytoprotection against amyloid beta (1 to 42)-induced cell injury in rat PC12 cells assessed as cell viability at 100 uM preincubated for 12 hrs followed by amyloid beta (1 to 42) addition measured after 12 hrs by MTT assay (reference value: 55.3 +/- 1.5%); format: functional; conditions: read-out: Activity
[6] = tested on: PC-12; assay: Cytoprotection against amyloid beta (1 to 42)-induced toxicity in rat PC12 cells assessed as LDH release at 10 uM preincubated with cells followed by amyloid beta (1 to 42) addition measured after 24 hrs by LDH assay (reference value: 153%); format: functional
[7] = tested on: PC-12; assay: Cytoprotection against amyloid beta (1 to 42)-induced toxicity in rat PC12 cells assessed as LDH release at 50 uM preincubated with cells followed by amyloid beta (1 to 42) addition measured after 24 hrs by LDH assay (reference value: 153%); format: functional
[8] = tested on: PC-12; assay: Cytoprotection against amyloid beta (1 to 42)-induced toxicity in rat PC12 cells assessed as LDH release at 100 uM preincubated with cells followed by amyloid beta (1 to 42) addition measured after 24 hrs by LDH assay (reference value: 153%); format: functional
[9] = tested on: PC-12; assay: Cytoprotection against amyloid beta (1 to 42)-induced oxidative damage in rat PC12 cells assessed as intracellular ROS level at 10 uM preincubated with cells followed by amyloid beta (1 to 42) addition measured after 24 hrs by DCFH-DA staining based flow cytometry (reference value: 51.4%); format: functional
[10] = tested on: PC-12; assay: Cytoprotection against amyloid beta (1 to 42)-induced oxidative damage in rat PC12 cells assessed as intracellular ROS level at 50 uM preincubated with cells followed by amyloid beta (1 to 42) addition measured after 24 hrs by DCFH-DA staining based flow cytometry (reference value: 51.4%); format: functional
[11] = tested on: PC-12; assay: Cytoprotection against amyloid beta (1 to 42)-induced oxidative damage in rat PC12 cells assessed as intracellular ROS level at 100 uM preincubated with cells followed by amyloid beta (1 to 42) addition measured after 24 hrs by DCFH-DA staining based flow cytometry (reference value: 51.4%); format: functional
[12] = tested on: PC-12; assay: Cytoprotection against amyloid beta (1 to 42)-induced oxidative damage in rat PC12 cells assessed as reduction in intracellular ROS level preincubated with cells followed by amyloid beta (1 to 42) addition measured after 24 hrs by DCFH-DA staining based flow cytometry; format: functional, cell-based
[13] = tested on: PC-12; assay: Cytoprotection against amyloid beta (1 to 42)-induced damage in rat PC12 cells assessed as reduction in intracellular MDA level preincubated with cells followed by amyloid beta (1 to 42) addition measured after 24 hrs by TBA assay; format: functional, cell-based
Summary of the method: (§2)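 For the MDA readout, PC12 cells were given 40 µM Aβ1-42 for 24 h with or without compound (10, 50, 100 µM). Samples were mixed with two volumes of TBA reagent (0.375% TBA, 15% trichloroacetic acid, 0.1 mM EDTA) and heated at 95 °C for 40 min. After cooling and centrifugation at 3000 × g for 10 min, supernatant A532 was read. Mean ± SD, n = 3.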

[14] = tested on: PC-12; assay: Cytoprotection against amyloid beta (1 to 42)-induced damage in rat PC12 cells assessed as intracellular MDA level at 10 uM preincubated with cells followed by amyloid beta (1 to 42) addition measured after 24 hrs by TBA assay; format: functional; summary of the method: as §2
[15] = tested on: PC-12; assay: Cytoprotection against amyloid beta (1 to 42)-induced damage in rat PC12 cells assessed as intracellular MDA level at 50 uM preincubated with cells followed by amyloid beta (1 to 42) addition measured after 24 hrs by TBA assay; format: functional; summary of the method: as §2
[16] = tested on: PC-12; assay: Cytoprotection against amyloid beta (1 to 42)-induced damage in rat PC12 cells assessed as intracellular MDA level at 100 uM preincubated with cells followed by amyloid beta (1 to 42) addition measured after 24 hrs by TBA assay; format: functional; summary of the method: as §2
[17] = tested on: PC-12; assay: Cytoprotection against H2O2-induced cell injury in rat PC12 cells assessed as increase in cell viability at 1 to 10 uM preincubated for 12 hrs followed by H2O2 addition measured after 12 hrs by MTT assay; format: functional, cell-based; summary of the method: as §1
[18] = tested on: PC-12; assay: Cytotoxicity against rat PC12 cells assessed as decrease in cell viability at 50 uM after 12 hrs by MTT assay; format: cell-based; conditions: pc-12, 12 h

C[C@@H]1O[C@@H](O[C@H]2[C@H](O[C@H]3CC[C@]4(C)[C@H]5CC=C6[C@@H]7CC(C)(C)CC[C@]7(C(=O)O[C@@H]7O[C@H](CO[C@@H]8O[C@H](CO)[C@@H](O)[C@H](O)[C@H]8O)[C@@H](O)[C@H](O)[C@H]7O)CC[C@@]6(C)[C@]5(C)CC[C@H]4C3(C)C)OC[C@H](O[C@@H]3O[C@H](CO)[C@@H](O)[C@H](O)[C@H]3O)[C@@H]2O)[C@H](O)[C@H](O)[C@H]1O
Activity [1]: Toxic | viability at 10 µM [2]: 29.5% | viability at 50 µM [3]: 19.8%

C[C@@H]1O[C@@H](O[C@H]2[C@H](O[C@H]3CC[C@]4(C)[C@H]5CC=C6[C@@H]7CC(C)(C)CC[C@]7(C(=O)O[C@@H]7O[C@H](CO[C@@H]8O[C@H](CO)[C@@H](O[C@@H]9O[C@@H](C)[C@H](O)[C@@H](O)[C@H]9O)[C@H](O)[C@H]8O)[C@@H](O)[C@H](O)[C@H]7O)CC[C@@]6(C)[C@]5(C)CC[C@H]4C3(C)C)OC[C@H](O[C@@H]3O[C@@H](C)[C@H](O)[C@@H](O)[C@H]3O)[C@@H]2O)[C@H](O)[C@H](O)[C@H]1O
Activity [4]: Dose-dependent effect | viability at 10 µM [2]: 61.4% | viability at 50 µM [3]: 68.4% | viability at 100 µM [5]: 74.6%

C[C@@H]1O[C@@H](O[C@H]2[C@H](O[C@H]3CC[C@]4(C)[C@H]5CC=C6[C@@H]7CC(C)(C)CC[C@]7(C(=O)O[C@@H]7O[C@H](CO[C@@H]8O[C@H](CO)[C@@H](O[C@@H]9O[C@@H](C)[C@H](O)[C@@H](O)[C@H]9O)[C@H](O)[C@H]8O)[C@@H](O)[C@H](O)[C@H]7O)CC[C@@]6(C)[C@]5(C)CC[C@H]4C3(C)C)OC[C@H](O[C@@H]3O[C@H](CO)[C@@H](O)[C@H](O)[C@H]3O)[C@@H]2O)[C@H](O)[C@H](O)[C@H]1O
Activity [4]: Dose-dependent effect | viability at 10 µM [2]: 57% | viability at 50 µM [3]: 65.8% | viability at 100 µM [5]: 70.4% | Activity [6]: 147.4% | Activity [7]: 138.5% | Activity [8]: 126.7% | Activity [9]: 43% | Activity [10]: 35% | Activity [11]: 29.2% | Activity [12]: Dose-dependent effect | Activity [13]: Dose-dependent effect | Activity [14]: 2.5 nmol/mL | Activity [15]: 1.9 nmol/mL | Activity [16]: 1.3 nmol/mL

C[C@@H]1O[C@@H](O[C@H]2[C@H](O[C@H]3CC[C@]4(C)[C@H]5CC=C6[C@@H]7CC(C)(C)CC[C@]7(C(=O)O[C@@H]7O[C@H](CO[C@@H]8O[C@H](CO)[C@@H](O[C@@H]9O[C@@H](C)[C@H](O)[C@@H](O)[C@H]9O)[C@H](O)[C@H]8O)[C@@H](O)[C@H](O)[C@H]7O)CC[C@@]6(C)[C@]5(C)CC[C@H]4C3(C)C)OC[C@H](O)[C@@H]2O)[C@H](O)[C@H](O)[C@H]1O [HEDERASAPONIN B]
Activity [17]: Active | Activity [18]: Toxic | viability at 10 µM [2]: 54.3% | viability at 50 µM [3]: 60.3%

C[C@@H]1O[C@@H](O[C@H]2[C@H](O[C@H]3CC[C@]4(C)[C@H]5CC=C6[C@@H]7CC(C)(C)CC[C@]7(C(=O)O[C@@H]7O[C@H](CO[C@@H]8O[C@H](CO)[C@@H](O[C@@H]9O[C@@H](C)[C@H](O)[C@@H](O)[C@H]9O)[C@H](O)[C@H]8O)[C@@H](O)[C@H](O)[C@H]7O)CC[C@@]6(C)[C@]5(C)CC[C@H]4C3(C)C)OC[C@H](O[C@@H]3OC[C@@H](O)[C@H](O)[C@H]3O)[C@@H]2O)[C@H](O)[C@H](O)[C@H]1O
Activity [4]: Dose-dependent effect | viability at 10 µM [2]: 52.7% | viability at 50 µM [3]: 55.7%

C[C@@H]1O[C@@H](O[C@H]2[C@H](O[C@H]3CC[C@]4(C)[C@H]5CC=C6[C@@H]7CC(C)(C)CC[C@]7(C(=O)O[C@@H]7O[C@H](CO)[C@@H](O)[C@H](O)[C@H]7O)CC[C@@]6(C)[C@]5(C)CC[C@H]4C3(C)C)OC[C@H](O[C@@H]3O[C@H](CO)[C@@H](O)[C@H](O)[C@H]3O)[C@@H]2O)[C@H](O)[C@H](O)[C@H]1O
Activity [1]: Toxic | viability at 10 µM [2]: 14.5% | viability at 50 µM [3]: 10.3%

C[C@@H]1O[C@@H](O[C@H]2[C@H](O[C@H]3CC[C@]4(C)[C@H]5CC=C6[C@@H]7CC(C)(C)CC[C@]7(C(=O)O[C@@H]7O[C@H](CO[C@@H]8O[C@H](CO)[C@@H](O[C@@H]9O[C@@H](C)[C@H](O)[C@@H](O)[C@H]9O)[C@H](O)[C@H]8O)[C@@H](O)[C@H](O)[C@H]7O)CC[C@@]6(C)[C@]5(C)CC[C@H]4C3(C)C)OC[C@H](O[C@@H]3OC[C@H](O)[C@H](O)[C@H]3O)[C@@H]2O)[C@H](O)[C@H](O)[C@H]1O
Activity [4]: Dose-dependent effect | viability at 10 µM [2]: 58.3% | viability at 50 µM [3]: 59.7%

C[C@@H]1O[C@@H](O[C@H]2[C@H](O[C@H]3CC[C@]4(C)[C@H]5CC=C6[C@@H]7CC(C)(C)CC[C@]7(C(=O)O[C@@H]7O[C@H](CO[C@@H]8O[C@H](CO)[C@@H](O[C@@H]9O[C@@H](C)[C@H](O)[C@@H](O)[C@H]9O)[C@H](O)[C@H]8O)[C@@H](O)[C@H](O)[C@H]7O)CC[C@@]6(C)[C@]5(C)CC[C@H]4C3(C)C)OC[C@H](O[C@@H]3O[C@H](CO)[C@H](O)[C@H](O)[C@H]3O)[C@@H]2O)[C@H](O)[C@H](O)[C@H]1O
Activity [4]: Dose-dependent effect | viability at 10 µM [2]: 52.6% | viability at 50 µM [3]: 58.6%

C[C@@H]1O[C@@H](O[C@H]2[C@H](O[C@H]3CC[C@]4(C)[C@H]5CC=C6[C@@H]7CC(C)(C)CC[C@]7(C(=O)O[C@@H]7O[C@H](CO[C@@H]8O[C@H](CO)[C@@H](O[C@@H]9O[C@@H](C)[C@H](O)[C@@H](O)[C@H]9O)[C@H](O)[C@H]8O)[C@@H](O)[C@H](O)[C@H]7O)CC[C@@]6(C)[C@]5(C)CC[C@H]4C3(C)C)OC[C@H](O[C@@H]3O[C@H](CO)[C@@H](O)[C@H]3O)[C@@H]2O)[C@H](O)[C@H](O)[C@H]1O
Activity [4]: Dose-dependent effect | viability at 10 µM [2]: 58.5% | viability at 50 µM [3]: 57.9%

— ChEMBL document CHEMBL4130578, “Synthesis, biological evaluation and structure-activity relationship studies of hederacolchiside E and its derivatives as potential anti-Alzheimer agents” (Eur J Med Chem, 2018)
